From ChEMBL document CHEMBL3596197, “Synthesis, topoisomerase I and II inhibitory activity, cytotoxicity, and structure-activity relationship study of 2-phenyl- or hydroxylated 2-phenyl-4-aryl-5H-indeno[1,2-b]pyridines” (Bioorg Med Chem, 2015)

Legend:
[1] = target: T1, DNA topoisomerase 1 (Homo sapiens) (UniProt P11387); assay: Inhibition of human recombinant DNA topoisomerse 1 using pBR322 as substrate assessed as inhibition of conversion of supercoiled pBR322 to relaxed form at 100 uM after 30 mins by ethidium bromide staining-based electrophoresis analysis
T1 sequence (whole entry): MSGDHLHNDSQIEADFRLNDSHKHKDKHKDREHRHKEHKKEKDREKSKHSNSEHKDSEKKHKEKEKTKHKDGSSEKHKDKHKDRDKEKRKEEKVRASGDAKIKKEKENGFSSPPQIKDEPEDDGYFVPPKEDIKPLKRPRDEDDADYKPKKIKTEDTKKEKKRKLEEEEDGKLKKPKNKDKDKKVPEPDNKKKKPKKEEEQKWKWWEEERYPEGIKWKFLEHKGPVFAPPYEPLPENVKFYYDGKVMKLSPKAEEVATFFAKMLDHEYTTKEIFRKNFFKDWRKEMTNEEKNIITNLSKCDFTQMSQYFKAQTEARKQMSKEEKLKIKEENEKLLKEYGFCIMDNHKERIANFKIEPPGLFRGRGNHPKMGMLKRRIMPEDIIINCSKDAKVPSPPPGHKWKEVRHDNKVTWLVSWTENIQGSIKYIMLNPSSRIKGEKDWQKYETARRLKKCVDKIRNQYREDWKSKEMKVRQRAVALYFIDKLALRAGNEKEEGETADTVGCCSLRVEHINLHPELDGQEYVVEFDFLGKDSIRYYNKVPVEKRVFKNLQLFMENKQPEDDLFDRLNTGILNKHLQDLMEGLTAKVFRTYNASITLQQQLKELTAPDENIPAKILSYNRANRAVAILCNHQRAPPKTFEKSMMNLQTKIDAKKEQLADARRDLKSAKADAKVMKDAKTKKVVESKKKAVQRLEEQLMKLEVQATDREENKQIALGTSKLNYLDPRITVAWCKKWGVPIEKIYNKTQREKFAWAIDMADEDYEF
Method in brief: (§1)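 Relaxation of supercoiled pBR322 (100 ng) by 1 unit recombinant human topo I. Run at 37 °C for 30 min in 10 mM Tris-HCl pH 7.9, 150 mM NaCl, 0.1% BSA, 1 mM spermidine, 5% glycerol. Compounds from 20 mM DMSO stocks. Stopped with sarcosyl, then 1% agarose gel at 15 V for 7 h in TAE. Ethidium bromide stain, UV imaging, bands quantitated.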

[2] = target: T1, DNA topoisomerase 1 (Homo sapiens); assay: Inhibition of human recombinant DNA topoisomerse 1 using pBR322 as substrate assessed as inhibition of conversion of supercoiled pBR322 to relaxed form at 20 uM after 30 mins by ethidium bromide staining-based electrophoresis analysis; method in brief: as §1
[3] = target: DNA topoisomerase 2-alpha (Homo sapiens) (UniProt P11388); assay: Inhibition of human recombinant DNA topoisomerse 2 alpha using pBR322 as substrate assessed as inhibition of conversion of supercoiled pBR322 to relaxed form at 100 uM after 30 mins by ethidium bromide staining-based electrophoresis analysis
Method in brief: (§2)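 Supercoiled pBR322 (200 ng) with 1 unit human topo IIα, 30 min at 30 °C. Buffer: 10 mM Tris-HCl pH 7.9, 50 mM NaCl, 5 mM MgCl2, 1 mM EDTA, 1 mM ATP, 15 μg/mL BSA. Stopped with EDTA. 1% agarose gel at 25 V for 4 h in TAE, ethidium bromide stain, supercoiled DNA quantitated under UV.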

[4] = target: DNA topoisomerase 2-alpha (Homo sapiens) (UniProt P11388); assay: Inhibition of human recombinant DNA topoisomerse 2 alpha using pBR322 as substrate assessed as inhibition of conversion of supercoiled pBR322 to relaxed form at 20 uM after 30 mins by ethidium bromide staining-based electrophoresis analysis; method in brief: as §2
[5] = tested on: HCT-15; assay: Cytotoxicity against human HCT15 cells incubated from day 2 to day 4 by CCK8 assay; format: functional, cell-based
Method in brief: (§3)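 Cells seeded at 2~4 × 10^4 per well and grown overnight in medium with 10% FBS at 37 °C, 5% CO2. Day 2: FBS starvation 4 h, then medium with graded compound concentrations. Day 4: CCK-8 added for 4 h more, absorbance read at 450 nm. IC50 from four-parameter logistic fit. Mean ± S.D. of three experiments run in triplicate.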

[6] = tested on: T47D; assay: Cytotoxicity against human T47D cells incubated from day 2 to day 4 by CCK8 assay; format: functional, cell-based; method in brief: as §3
[7] = tested on: DU-145; assay: Cytotoxicity against human DU145 cells incubated from day 2 to day 4 by CCK8 assay; format: functional, cell-based; method in brief: as §3
[8] = tested on: HeLa; assay: Cytotoxicity against human HeLa cells incubated from day 2 to day 4 by CCK8 assay; format: functional, cell-based; method in brief: as §3

Chain of DNA topoisomerase 2-alpha (Homo sapiens) (P11388 whole entry): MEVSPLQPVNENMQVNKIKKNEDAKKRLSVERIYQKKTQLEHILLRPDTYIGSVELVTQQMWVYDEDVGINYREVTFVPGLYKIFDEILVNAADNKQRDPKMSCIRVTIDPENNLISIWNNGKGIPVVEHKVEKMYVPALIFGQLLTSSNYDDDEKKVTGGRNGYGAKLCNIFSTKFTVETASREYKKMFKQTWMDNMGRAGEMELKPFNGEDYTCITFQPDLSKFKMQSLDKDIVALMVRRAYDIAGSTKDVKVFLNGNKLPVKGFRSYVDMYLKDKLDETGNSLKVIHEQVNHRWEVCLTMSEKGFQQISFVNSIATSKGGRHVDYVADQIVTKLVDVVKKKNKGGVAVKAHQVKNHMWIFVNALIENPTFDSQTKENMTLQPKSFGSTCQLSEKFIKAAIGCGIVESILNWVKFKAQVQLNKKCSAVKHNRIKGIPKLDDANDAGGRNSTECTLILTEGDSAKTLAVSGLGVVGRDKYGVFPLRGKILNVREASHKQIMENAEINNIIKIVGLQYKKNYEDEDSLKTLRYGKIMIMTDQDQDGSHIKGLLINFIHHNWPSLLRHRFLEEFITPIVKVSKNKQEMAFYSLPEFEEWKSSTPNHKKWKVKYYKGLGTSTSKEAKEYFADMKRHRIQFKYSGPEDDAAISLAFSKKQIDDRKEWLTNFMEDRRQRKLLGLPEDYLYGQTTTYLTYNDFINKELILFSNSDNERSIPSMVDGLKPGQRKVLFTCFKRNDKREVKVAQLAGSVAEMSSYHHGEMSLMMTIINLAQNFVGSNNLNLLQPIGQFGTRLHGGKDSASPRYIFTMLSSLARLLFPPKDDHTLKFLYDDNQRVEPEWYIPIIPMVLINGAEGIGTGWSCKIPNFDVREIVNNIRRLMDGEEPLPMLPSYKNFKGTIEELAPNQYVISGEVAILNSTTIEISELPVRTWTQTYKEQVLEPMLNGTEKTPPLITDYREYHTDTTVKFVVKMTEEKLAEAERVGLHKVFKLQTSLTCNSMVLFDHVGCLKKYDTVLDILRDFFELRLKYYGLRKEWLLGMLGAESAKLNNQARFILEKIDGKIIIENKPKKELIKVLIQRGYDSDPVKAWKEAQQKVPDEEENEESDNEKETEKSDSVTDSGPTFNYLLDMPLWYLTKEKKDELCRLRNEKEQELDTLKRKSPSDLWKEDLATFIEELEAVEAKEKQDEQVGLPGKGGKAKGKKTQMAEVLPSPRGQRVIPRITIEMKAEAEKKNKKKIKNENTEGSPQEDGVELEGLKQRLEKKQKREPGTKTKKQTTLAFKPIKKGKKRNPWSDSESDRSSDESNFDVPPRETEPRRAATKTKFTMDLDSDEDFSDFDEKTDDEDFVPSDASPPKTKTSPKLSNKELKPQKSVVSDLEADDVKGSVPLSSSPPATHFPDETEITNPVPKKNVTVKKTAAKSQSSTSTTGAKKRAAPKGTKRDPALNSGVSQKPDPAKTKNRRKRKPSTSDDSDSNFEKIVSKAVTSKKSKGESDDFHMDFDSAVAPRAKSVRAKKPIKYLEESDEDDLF

Structure (SMILES): Oc1ccc(-c2cc(-c3cccs3)c3c(n2)-c2ccccc2C3)cc1
- inhibition [1]: 69.1%
- inhibition [2]: 0%
- inhibition [3]: 40.1%
- inhibition [4]: 21.4%
- IC50 [5]: > 50 µM
- IC50 [6]: > 50 µM
- IC50 [7]: > 50 µM
- IC50 [8]: > 50 µM
